This note sets out measurements from ChEMBL document CHEMBL1154327 (J Med Chem, 2009).

The subject of experiment [1] is Rattus norvegicus. Kind of experiment: Antiinflammatory activity against gamma carrageenan-induced pleurisy in Wistar rat assessed as inhibition of exudate production in pleural cavity at 10 mg/kg, ip administered 30 mins before gamma carrageenan challenge measured after 4 hrs. In kind it is functional. As to conditions: route intraperitoneal. In a few lines:
(§1)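 Male Wistar rats (at least three per group; table gives n = 3-6) received saline or drug ip 30 min before carrageenan. Under sodium pentobarbital anaesthesia (40 mg/kg ip), λ carrageenan (0.2 mL, 10 mg/mL) was injected into the right pleural cavity. After 4 h the rats were anaesthetized (pentobarbital 80 mg/kg ip), the cavity was rinsed with heparinized saline, and exudate was aspirated. Values are % inhibition of exudate, mean ± SE.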

Experiment [2] has as its system Rattus norvegicus. Put plainly: Antiinflammatory activity against gamma carrageenan-induced pleurisy in Wistar rat assessed as decrease in exudate volume in pleural cavity at 20 mg/kg, ip administered 30 mins before gamma carrageenan challenge measured after 4 hrs. It counts as functional, organism-based. Also noted: dose 20 mg/kg. The essentials: as §1
The subject of experiment [3] is Rattus norvegicus. Put plainly: Antiinflammatory activity against gamma carrageenan-induced pleurisy in Wistar rat assessed as decrease in exudate volume in pleural cavity at 10 mg/kg, ip administered 30 mins before gamma carrageenan challenge measured after 4 hrs. In kind it is functional, organism-based. Also noted: dose 10 mg/kg. In a few lines:
as §1

Experiment [4] deals with Rattus norvegicus. Put plainly: Antiinflammatory activity against gamma carrageenan-induced pleurisy in Wistar rat assessed as decrease in exudate volume in pleural cavity at 5 mg/kg, ip administered 30 mins before gamma carrageenan challenge measured after 4 hrs. In kind it is functional, organism-based. The arrangement: dose 5 mg/kg. The essentials: as §1
In experiment [5] the test system is Rattus norvegicus. Put plainly: Antiinflammatory activity against gamma carrageenan-induced pleurisy in Wistar rat assessed as inhibition of exudate production in pleural cavity at 20 mg/kg, ip administered 30 mins before gamma carrageenan challenge measured after 4 hrs. In kind it is functional. As to conditions: route intraperitoneal.
The species named for the next experiment is Homo sapiens. Put plainly: Selectivity ratio of IC50 for COX1 to IC50 for COX2 in human whole blood. In kind it is tissue-based. The essentials: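 COX-1: fresh heparinized human blood diluted 1:4 in RPMI, preincubated with compound (0.01–100 μmol/L final) for 5 min at 37 °C, then stimulated with calcium ionophore A-23187 for 15 min at 37 °C, with serum TXB2 read by EIA. COX-2: heparinized blood with compound for 5 min, then LPS (100 μg/mL final) for 24 h at 37 °C, with plasma PGE2 read by EIA. Ratio = IC50 COX-1/IC50 COX-2 (μM).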

The test system of experiment [6] is Rattus norvegicus. Kind of experiment: Antiinflammatory activity against gamma carrageenan-induced pleurisy in Wistar rat assessed as inhibition of exudate production in pleural cavity at 5 mg/kg, ip administered 30 mins before gamma carrageenan challenge measured after 4 hrs. It counts as functional. Conditions: route intraperitoneal. In a few lines: as §1
Experiment [7] addresses T1, Prostaglandin G/H synthase 2 (Homo sapiens, UniProt P35354).
T1 sequence (P35354 whole entry): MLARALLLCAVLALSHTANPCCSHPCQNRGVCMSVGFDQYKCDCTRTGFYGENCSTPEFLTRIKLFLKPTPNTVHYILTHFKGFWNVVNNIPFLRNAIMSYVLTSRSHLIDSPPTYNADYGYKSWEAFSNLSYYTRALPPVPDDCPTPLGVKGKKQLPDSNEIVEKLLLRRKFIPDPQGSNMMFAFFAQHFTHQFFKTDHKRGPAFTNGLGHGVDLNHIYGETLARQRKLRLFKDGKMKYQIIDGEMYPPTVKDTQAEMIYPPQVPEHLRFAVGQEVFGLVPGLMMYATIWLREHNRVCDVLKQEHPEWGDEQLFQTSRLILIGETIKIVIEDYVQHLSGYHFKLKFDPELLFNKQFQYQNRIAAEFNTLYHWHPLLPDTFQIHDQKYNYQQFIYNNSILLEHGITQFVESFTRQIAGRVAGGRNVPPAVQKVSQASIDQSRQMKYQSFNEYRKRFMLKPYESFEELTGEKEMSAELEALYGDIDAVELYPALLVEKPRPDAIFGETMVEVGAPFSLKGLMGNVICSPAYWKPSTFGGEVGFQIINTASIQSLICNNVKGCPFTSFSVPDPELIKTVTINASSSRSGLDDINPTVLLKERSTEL

In experiment [8] the target is Prostaglandin G/H synthase 1 (Homo sapiens, UniProt P23219). In kind it is tissue-based, Blood.

Calls of active or inactive are those of the source. The rule behind the calls is not given here.

Prostaglandin G/H synthase 1, sequence (P23219 whole entry): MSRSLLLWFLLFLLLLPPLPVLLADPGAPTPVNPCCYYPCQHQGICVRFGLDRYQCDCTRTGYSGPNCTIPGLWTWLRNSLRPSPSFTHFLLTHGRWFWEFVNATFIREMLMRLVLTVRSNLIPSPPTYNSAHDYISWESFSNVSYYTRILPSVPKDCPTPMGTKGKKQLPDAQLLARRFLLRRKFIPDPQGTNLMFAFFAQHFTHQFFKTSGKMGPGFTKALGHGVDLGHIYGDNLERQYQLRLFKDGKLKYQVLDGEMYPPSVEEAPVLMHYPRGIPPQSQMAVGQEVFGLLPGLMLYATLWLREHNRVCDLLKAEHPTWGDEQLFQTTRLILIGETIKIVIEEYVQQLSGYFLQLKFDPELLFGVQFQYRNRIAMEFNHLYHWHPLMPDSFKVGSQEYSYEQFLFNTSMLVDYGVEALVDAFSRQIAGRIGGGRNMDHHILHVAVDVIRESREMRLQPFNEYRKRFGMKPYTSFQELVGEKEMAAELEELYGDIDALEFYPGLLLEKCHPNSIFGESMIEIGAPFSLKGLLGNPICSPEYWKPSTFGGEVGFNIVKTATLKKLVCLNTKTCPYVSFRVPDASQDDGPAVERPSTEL

As a reminder, the inhibition in vivo is the share of the control response that was lost under treatment. In general, IC50 refers to the concentration at which inhibition is half-maximal. The low end stands for greater potency in that assay, the high end for weaker potency in that assay. As to `Cc1cccc(Nc2cnccc2NS(=O)(=O)C(F)(F)F)c1`, the inhibition in vivo at 10 mg/kg in the experiment with Rattus norvegicus [1] was found to be 50.3%. Moreover, the outcome in the experiment with Rattus norvegicus [2] and in the experiment on Rattus norvegicus [3] was Active. For the same compound, the outcome with Rattus norvegicus [4] was inactive. For the same compound, in the experiment on Rattus norvegicus [5], the inhibition in vivo at 20 mg/kg was 69.5%. Besides, the Ratio IC50 in the experiment filed under Homo sapiens is 2.19. Further, in the experiment with Rattus norvegicus [6], the inhibition in vivo at 5 mg/kg was determined as 23.5%. In addition, the IC50 in experiment [7] was found to be 450 nM; in experiment [8], 990 nM.
For the compound `O=S(=O)(Nc1ccncc1Nc1ccccc1)C(F)(F)F`, the inhibition in vivo at 10 mg/kg in the experiment on Rattus norvegicus [1] stood at 55.7%. Besides, the outcome with Rattus norvegicus [2] and in the experiment with Rattus norvegicus [3] was Active. Moreover, the outcome with Rattus norvegicus [4] was inactive. In addition, the inhibition in vivo at 20 mg/kg with Rattus norvegicus [5] was 72.2%. Moreover, the Ratio IC50 in the experiment filed under Homo sapiens was 2. The inhibition in vivo at 5 mg/kg in the experiment on Rattus norvegicus [6] was found to be 25.4%.
